Paper PMC8760168 (Current drug metabolism, 2021)
Values joined by “and” are separate entries in the source; they are usually repeats but may differ in a detail not shown here. Equal values may be shown once.

Experiments:
CYP3A4 = CYP3A4 (Homo sapiens, UniProt P08684); assay: CYP3A4 inhibition assay; settings: recombinant CYP3A4, fluorescent substrate
[1] = Phase I microsomal stability assay, dog liver microsomes; assay type: in vitro ADME; settings: NADPH, 10 μM, 0.5 mg/mL protein, two hours
Procedure, shortened: (§1)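 Test compound at 10 μM in phosphate buffer pH 7.4 with NADPH regenerating system, preincubated 5 min at 37°C. Started with dog, mouse or rat liver microsomes or human liver fraction (0.5 mg/mL protein).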

[2] = Phase II stability assay, glucosidation, mouse liver S9; assay type: in vitro ADME; settings: mouse liver S9, UDP-Glc
Procedure, shortened: (§2)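 Glucosidation: test compound 10 μM in phosphate buffer pH 7.4 with UDP-glucose, gluco-1,5-lactone, MgCl2 and alamethicin, 37°C. Started with mouse liver or kidney S9 (0.5 mg/mL protein). Sampled 0–120 min; long assay (kidney) sampled 1–24 h. Quenched in acetonitrile with internal standard, then LC-MS/MS. t1/2 from ln area ratio. Long assay: first-order k from glucoside area ratio. Two independent assays, triplicate.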

[3] = repeated high dose exposure in rodents; cited from earlier work
GABAA receptors = settings: read-out: receptor affinity (EC50); no reference given; cited from earlier work
[4] = Phase I microsomal stability assay, human liver fraction; assay type: in vitro ADME; settings: NADPH, 10 μM, 0.5 mg/mL protein, two hours
Procedure, shortened: as §1

[5] = cited from earlier work
[6] = Phase I microsomal stability assay, rat liver microsomes; assay type: in vitro ADME; settings: NADPH, 10 μM, 0.5 mg/mL protein, two hours
Procedure, shortened: as §1

[7] = Imaging mass spectrometry of lung after oral administration; assay type: in vivo, Swiss Webster mice; settings: 25 mg/kg oral, lungs harvested after 1 h, 50 μm resolution
Procedure, shortened: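 Female Swiss Webster mice dosed orally. Lungs excised, frozen briefly on dry-ice vapour, stored at −80°C, then equilibrated to −20°C for 30 min. 20-micron cryosections thaw-mounted, rinsed with 0.1% TFA and dried 1 h. 2,5-Dihydroxyacetophenone matrix (50 mg/mL) sprayed in layers. MALDI-TOF/TOF in reflectron MS/MS mode, transitions m/z 416>372 and 416>331.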

[8] = Pharmacokinetic studies in mice; assay type: in vivo, Swiss Webster mice
Procedure, shortened: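 Six-week-old female mice given 25 mg/kg by gavage (2% PEG in 2% aqueous HPMC), 25 mg/kg IP (50% propylene glycol/50% PBS pH 7.2) or 1 mg/kg tail vein (PBS pH 7.2). Blood, lung and non-perfused brain taken at 10–1,440 min, n = 4 (oral, IP) or 8 (IV). Methanol extraction with internal standard, then LC-MS/MS. Two-compartment model; half-lives from elimination rates.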

[9] = Phase II stability assay, glucosidation, mouse kidney S9; assay type: in vitro ADME; settings: mouse kidney S9, UDP-Glc
Procedure, shortened: as §2

[10] = Phase II stability assay, glucuronidation, human liver S9; assay type: in vitro ADME; settings: human liver S9, UDP-GlcUA, alamethicin, saccharolactone, 10 μM
Procedure, shortened: (§3)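 Glucuronidation: test compound 10 μM in phosphate buffer pH 7.4 with UDP-glucuronic acid, saccharic-1,4-lactone, MgCl2 and alamethicin, 37°C. Started with human or mouse liver S9 (0.5 mg/mL protein). Short assay sampled 0–120 min; long assay (mouse) sampled 1–24 h. Quenched in acetonitrile with internal standard, then LC-MS/MS. t1/2 from ln area ratio. Long assay: first-order k from glucuronide area ratio. Two independent assays, triplicate.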

[11] = Phase I microsomal stability assay, mouse liver microsomes; assay type: in vitro ADME; settings: NADPH, 10 μM, 0.5 mg/mL protein, two hours
Procedure, shortened: as §1

[12] = Phase II stability assay, glucuronidation, mouse liver S9; assay type: in vitro ADME
Procedure, shortened: as §3

[13] = Quantification of MIDD0301 and MIDD0301 metabolites in urine and feces; assay type: in vivo, Swiss Webster mice; settings: for Feces & Urine (%) 0-48 hours / Feces (%) 0-24 hours / Feces (%) 24-48 hours / Urine (%) 0-24 hours / Urine (%) 24-48 hours: % of moles of MIDD0301 administered
Procedure, shortened: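 Seven-week-old female mice housed singly in metabolic cages; n = 3 per route. Dosing: oral 750 μg, IP 750 μg (50% propylene glycol/PBS) or IV 250 μg (PBS). Urine and feces collected at 0–24 and 24–48 h and stored at −20°C. Extracted with internal standards, ultrafiltered, then C18 LC-MS/MS with positive MRM against synthesized-standard calibration curves. Reported as % of moles administered.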

[14] = neutral pH; cited from earlier work
[15] = four hours; cited from earlier work

Sequence of CYP3A4 (P08684 whole entry): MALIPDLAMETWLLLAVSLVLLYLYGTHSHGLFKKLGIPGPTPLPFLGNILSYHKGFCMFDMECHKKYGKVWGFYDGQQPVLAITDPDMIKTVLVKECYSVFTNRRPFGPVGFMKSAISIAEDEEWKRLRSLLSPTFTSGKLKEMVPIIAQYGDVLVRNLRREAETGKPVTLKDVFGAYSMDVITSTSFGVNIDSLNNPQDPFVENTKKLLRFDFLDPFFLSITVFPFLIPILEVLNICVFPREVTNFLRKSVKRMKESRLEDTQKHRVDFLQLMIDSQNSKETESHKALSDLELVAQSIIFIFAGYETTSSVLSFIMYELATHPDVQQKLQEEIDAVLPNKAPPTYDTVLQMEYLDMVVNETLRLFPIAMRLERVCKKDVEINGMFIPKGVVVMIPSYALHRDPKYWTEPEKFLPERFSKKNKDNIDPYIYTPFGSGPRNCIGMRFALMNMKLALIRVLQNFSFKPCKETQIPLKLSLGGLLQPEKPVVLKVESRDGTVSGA

SMILES: Cc1c(O)cccc1C(=O)N[C@@H](CSc1ccccc1)[C@H](O)CN1C[C@H]2CCCC[C@H]2C[C@H]1C(=O)NC(C)(C)C [nelfinavir, reference compound]
- inhibition of CYP3A4 activity (CYP3A4; 100 μM): completely inhibited

SMILES: C[C@H]1N=C(c2ccccc2F)c2cc(Br)ccc2-n2cnc(C(=O)O)c21 [MIDD0301]
- metabolic conversion of MIDD0301 [1]: not observed
- conversion of MIDD0301 (glucosidation) [2]: did not observe conversion
- adverse effects [3]: did not cause any adverse effects
- EC50 (GABAA receptors): 0.072 µM
- % inhibition of CYP3A4 activity (CYP3A4; 10 μM): less than 1%
- metabolic conversion of MIDD0301 [4]: not observed
- brain absorption [5]: very little
- central nervous system effects ([5]; high single or repeated dosing): no observed central nervous system effects
- metabolic conversion of MIDD0301 [6]: not observed
- spatial distribution in mouse lung (IMS) [7]: uniform distribution
- half-lives ([8]; 1 mg/kg IV tail vein injection, blood, lung, brain): 1 to 2 h
- tolerability of tail vein injection ([8]; 1 mg/kg IV, aqueous solution): well-tolerated without signs of irritation
- signs of toxicity ([8]; 25 mg/kg IP, throughout the study): no signs of toxicity
- blood concentration after 24 h ([8]; 25 mg/kg oral): 12 nM
- brain concentration after 24 h ([8]; 25 mg/kg oral): less than 3 nM
- lung concentration after 24 h ([8]; 25 mg/kg oral): less than 3 nM
- tmax ([8]; 25 mg/kg oral gavage): 0.333 h
- brain concentration as % of the corresponding blood concentrations ([8]; 25 mg/kg oral, non-perfused brains): less than 7%
- half-lives for blood and lung ([8]; 25 mg/kg oral, based on calculated elimination rates, two compartment model): 4 to 5 h
- drug half-life in blood, lung, and brain ([8]; IP administration): 4 to 6 h
- drug half-life in blood, lung, and brain ([8]; oral administration): 4 to 6 h
- reaction rate, formation of MIDD0301 glucoside [9]: 0.0038 min⁻¹
- half-life, glucosidation ([9]; 10 μM): 4.93 h
- half-life, conversion to glucuronide [10]: 4 h
- metabolic conversion of MIDD0301 [11]: not observed
- half-life, conversion to glucuronide ([12]; mouse liver S9, UDP-GlcUA, alamethicin, saccharolactone, 10 μM): 2.38 h
- reaction rate, formation of MIDD0301 glucuronide (first order kinetics) ([12]; mouse liver S9, monitored for 8 h): 0.0042 min⁻¹
- Feces & Urine (%) 0-48 hours ([13]; IP, 750 μg): 43.9 ± 6.24%
- Feces (%) 0-24 hours ([13]; IP, 750 μg): 43.2% and 43.2 ± 5.9%
- Feces (%) 24-48 hours ([13]; IP, 750 μg): 0.3 ± 0.1%
- Urine (%) 0-24 hours ([13]; IP, 750 μg): 0.3% and 0.3 ± 0.2%
- Urine (%) 24-48 hours ([13]; IP, 750 μg): 0.1 ± 0.04%
- Feces & Urine (%) 0-48 hours ([13]; IV, 250 μg): 32% and 32.0 ± 3.7%
- Feces (%) 0-24 hours ([13]; IV, 250 μg): 30.4% and 30.4 ± 3.4%
- Feces (%) 24-48 hours ([13]; IV, 250 μg): 1.2 ± 0.2%
- Urine (%) 0-24 hours ([13]; IV, 250 μg): 0.4% and 0.4 ± 0.1%
- Urine (%) 24-48 hours ([13]; IV, 250 μg): <LOD
- Feces & Urine (%) 0-48 hours ([13]; oral, 750 μg): 55.1% and 55.1 ± 5.7%
- Feces (%) 0-24 hours ([13]; oral, 750 μg): 54.3% and 54.3 ± 5.2%
- Feces (%) 24-48 hours ([13]; oral, 750 μg): 0.7% and 0.7 ± 0.4%
- Urine (%) 0-24 hours ([13]; oral, 750 μg): 0.1% and 0.1 ± 0.01%
- Urine (%) 24-48 hours ([13]; oral, 750 μg): <LOD
- bioavailability ([13]; oral, from unconjugated MIDD0301 excreted, 32% IV versus 55.1% oral): ≤ 77%
- aqueous solubility [14]: high

SMILES: C#Cc1ccc2c(c1)C(c1ccccc1F)=N[C@H](C)c1c(C(=O)OCC)ncn1-2 [SH-053-2’F-R-CH3]
- metabolic stability [15]: metabolized fully within four hours

SMILES: C#Cc1ccc2c(c1)C(c1ccccc1F)=N[C@H](C)c1c(C(=O)NC)ncn1-2 [MP-III-022]
- metabolic stability [15]: stable
